Measured values from ChEMBL document CHEMBL4321878, “Stereoselective Activity of 1-Propargyl-4-styrylpiperidine-like Analogues That Can Discriminate between Monoamine Oxidase Isoforms A and B” (J Med Chem, 2020).
The source made the active and inactive calls. The calls are words filed in the database; no cut-off is given here.

Legend:
[1] = tested on: SH-SY5Y; assay: Cytotoxicity against human SH-SY5Y cells assessed as reduction in cell viability at 5 to 10 uM measured after 24 hrs by MTS assay; format: cell-based
Method in brief: (§1)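 SH-SY5Y human neuroblastoma cells grown in Advanced DMEM with 10% FBS at 37 °C, 5% CO2, and switched to serum-depleted medium before treatment. Compounds (20 mM DMSO stocks) were applied at 5, 10 or 50 μM for 24 h. Viability read by MTS assay.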

[2] = Cytotoxicity against human SH-SY5Y cells assessed as cell viability at 50 uM measured after 24 hrs by MTS assay relative to control; format: cell-based; details: read-out: Activity; method in brief: as §1
[3] = tested on: Mus musculus; assay: Antidepressant-like activity in Swiss mouse assessed as reduction in immobility time at 3 to 10 mg/kg, ip administered as single dose for 30 mins prior to testing measured for last 4 mins of 6 mins test by tail suspension test; format: functional, organism-based
[4] = target: T1, Amine oxidase [flavin-containing] A (Homo sapiens, UniProt P21397); details: 20 min
T1 sequence (P21397 whole entry): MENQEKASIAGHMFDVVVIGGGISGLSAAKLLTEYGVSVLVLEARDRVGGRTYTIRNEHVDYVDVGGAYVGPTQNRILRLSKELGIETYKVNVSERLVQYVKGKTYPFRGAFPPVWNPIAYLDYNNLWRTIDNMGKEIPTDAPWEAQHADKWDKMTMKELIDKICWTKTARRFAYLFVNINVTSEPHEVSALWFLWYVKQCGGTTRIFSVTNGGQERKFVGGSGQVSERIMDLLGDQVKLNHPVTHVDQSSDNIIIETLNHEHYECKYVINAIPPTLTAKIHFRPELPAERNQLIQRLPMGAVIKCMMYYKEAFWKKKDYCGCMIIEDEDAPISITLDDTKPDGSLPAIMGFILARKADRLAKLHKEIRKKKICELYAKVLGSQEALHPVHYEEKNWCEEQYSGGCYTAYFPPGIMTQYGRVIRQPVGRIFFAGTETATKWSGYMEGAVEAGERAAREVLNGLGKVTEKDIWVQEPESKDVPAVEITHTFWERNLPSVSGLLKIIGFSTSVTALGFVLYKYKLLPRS

[5] = tested on: SH-SY5Y; assay: Neuroprotective activity against 6-OHDA-induced toxicity in human SH-SY5Y cells assessed as LDH release at 5 uM pretreated for 30 mins followed by 6-OHDA challenge and measured after 24 hrs by cytotox-onetm homogeneous membrane integrity assay (reference value: 135%); format: functional
[6] = tested on: Mus musculus; assay: Antianxiety activity in Swiss mouse assessed as increase in open arm entries at 1 mg/kg, ip measured after 30 mins and monitored for 5 mins by elevated plus maze test relative to control; format: functional
[7] = tested on: Mus musculus; assay: Antianxiety activity in Swiss mouse assessed as increase in time spent in open arm entries at 1 mg/kg, ip measured after 30 mins and monitored for 5 mins by elevated plus maze test relative to control; format: functional
[8] = Apparent permeability across absorptive direction in Sprague-Dawley rat ileum at 50 uM measured after 20 mins LC-MS/MS analysis; format: ADME, tissue-based
[9] = Photoisomerization of the compound in D2O incubated for 7 days under sunlight by NMR analysis
[10] = tested on: Mus musculus; assay: Ex vivo inhibition of MAOB in ip dosed Swiss mouse brain homogenates measured after 30 mins using benzylamine as substrate by amplex red reagent-based horseradish peroxidase-coupled fluorescence assay; format: functional
[11] = tested on: Mus musculus; assay: Reversal of haloperidol-induced catalepsy in Swiss mouse at 0.3 mg/kg, ip pretreated for 15 mins followed by haloperidol challenge and measured up to 90 mins; format: functional, organism-based
[12] = Solubility of the compound in pH 7.4 sodium phosphate buffer at >100 uM; format: physicochemical
[13] = tested on: SH-SY5Y; assay: Neuroprotective activity against 6-OHDA-induced toxicity in human SH-SY5Y cells assessed as reduction in propidium iodide positive cells at 5 uM pretreated for 30 mins followed by 6-OHDA challenge and measured after 24 hrs by propidium iodide staining-based flow cytometric analysis relative to 6-OHDA; format: functional
Method in brief: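 SH-SY5Y cells were grown in Advanced DMEM with 10% FBS at 37 °C, 5% CO2 to 80% confluence, then switched to serum-depleted medium. Compound (5 μM, from a 20 mM DMSO stock) was added 30 min before 6-OHDA (100 μM). After 24 h, PI staining was read by flow cytometry. Runs were n ≥ 2, each in duplicate, with one-way ANOVA and Bonferroni.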

[14] = target: T1, Amine oxidase [flavin-containing] A; assay: Irreversible inhibition of recombinant human MAOA expressed in Pichia pastoris at 100 uM measured immediately by UV-vis spectrophotometric analysis relative to control
[15] = tested on: Mus musculus; assay: Antidepressant-like activity in Swiss mouse assessed as reduction in immobility time at 30 mg/kg, ip administered as single dose for 30 mins prior to testing measured for last 4 mins of 6 mins test by tail suspension test; format: functional, organism-based

C#CCN1CCC(/C=C\c2ccccc2)CC1.Cl
Activity [1]: Non-Toxic
viability at 24 h, 50 µM [2]: > 80%
Activity [3]: inactive

C#CCN1CCC(/C=C\c2ccc(C(N)=O)cc2)CC1
activity at 100 µM [4]: 89.5%

C#CCN1CCC(CCc2ccc(C#N)cc2)CC1.Cl
Activity [1]: Non-Toxic
viability at 24 h, 50 µM [2]: > 80%
Activity [5]: 82%

C#CCN1CCC(/C=C/c2ccc(OC)cc2)CC1
activity at 100 µM [4]: 56.1%

CN1C(=O)CN=C(c2ccccc2)c2cc(Cl)ccc21 [DIAZEPAM]
fold change (FC) [6]: 2.1
fold change (FC) [7]: 2.4

COCCc1ccc(OCC(O)CNC(C)C)cc1 (stereo not given) [METOPROLOL]
Papp A→B at 20 min, 50 µM [8]: 14 ×10⁻⁶ cm/s

C#CCN1CCC(CCc2ccc(O)cc2)CC1
activity at 100 µM [4]: 67.7%

C#CCN1CCC(/C=C/c2ccc(C)cc2)CC1
activity at 100 µM [4]: 57.3%

C#CCN1CCC(CCc2ccc(C(N)=O)cc2)CC1
activity at 100 µM [4]: 75.1%

C#CCN1CCC(/C=C/c2ccc(C(F)(F)F)cc2)CC1 [listing 1 of 2 here]
Drug metabolism [9]: Metabolite not detected

C#CCN1CCC(CCc2ccc(C(F)(F)F)cc2)CC1 [listing 1 of 2 here]
activity at 100 µM [4]: 62.3%

C#CCN1CCC(CCc2ccc(C(F)(F)F)cc2)CC1 [listing 2 of 2 here]
Drug metabolism [9]: Metabolite not detected
inhibition [10]: Dose-dependent effect
Activity [11]: inactive

C#CCN1CCCC(CCc2ccc(F)cc2)C1 (racemic)
activity at 100 µM [4]: 93.1%

C#CCN1CCC(CCc2ccccc2)CC1
solubility [12]: Insoluble

C#CCN1CCCC(/C=C/c2ccc(F)cc2)C1 (racemic)
activity at 100 µM [4]: 91%

C#CCN1CCC(CCc2cccc(C(F)(F)F)c2)CC1
activity at 100 µM [4]: 71.6%

C#CCN1CCC(CCc2ccc(C(C)C)cc2)CC1.Cl
Activity [1]: Non-Toxic
viability at 24 h, 50 µM [2]: > 80%
Activity [5]: 82%
fold change (FC) [13]: 0.68

C#CCN1CCC(CCc2ccc(F)cc2)CC1
activity at 100 µM [4]: 76.9%

C#CCN1CCC(/C=C\c2ccc(S(C)(=O)=O)cc2)CC1
activity at 100 µM [4]: 70.6%

C#CCN1CCC(/C=C\c2ccc(Cl)cc2)CC1
solubility [12]: Insoluble

C#CCN1CCC(CCc2ccc(C)cc2)CC1
activity at 100 µM [4]: 68.1%

C#CCN1CCC(CCc2ccc(C(C)C)cc2)CC1
solubility [12]: Insoluble

C#CCN(C)CCCOc1ccc(Cl)cc1Cl [CLORGILINE]
inhibition at 100 µM [14]: 100%

CN(C)CCCN1c2ccccc2CCc2ccccc21
Activity [15]: Active

C#CCN1CCC(/C=C/c2ccc(C(N)=O)cc2)CC1
activity at 100 µM [4]: 64.8%

C#CCN1CCC(/C=C/c2ccc(C(C)C)cc2)CC1
solubility [12]: Insoluble

C#CCN1CCC(/C=C\c2ccc(C)cc2)CC1
activity at 100 µM [4]: 62.2%

C#CCN1CCC(/C=C\c2ccc(C(F)(F)F)cc2)CC1
activity at 100 µM [4]: 80.1%

C#CCN1CCC(/C=C/c2ccc(Br)cc2)CC1
activity at 100 µM [4]: 54.5%

C#CCN1CCC(CCc2ccc(OC)cc2)CC1
activity at 100 µM [4]: 62.2%

C#CCN1CCCC(/C=C/c2cc(F)c(F)cc2F)C1 (racemic)
activity at 100 µM [4]: 102%

C#CCN1CCC(CCc2cc(F)c(F)cc2F)CC1
activity at 100 µM [4]: 65.6%

C#CCN1CCC(/C=C/c2ccc(C(F)(F)F)cc2)CC1 [listing 2 of 2 here]
activity at 100 µM [4]: 64.9%

C#CCN1CCC(/C=C/c2ccc(C#N)cc2)CC1
solubility [12]: Insoluble

C#CCN1CCC(CCc2ccc(Cl)cc2)CC1
activity at 100 µM [4]: 67.7%

C#CCN1CCC(/C=C/c2ccc(F)cc2)CC1.Cl
Activity [1]: Non-Toxic
viability at 24 h, 50 µM [2]: > 80%
Activity [5]: 76%

C#CCN1CCCC(CCc2cc(F)c(F)cc2F)C1 (racemic)
activity at 100 µM [4]: 86%

C#CCN1CCC(/C=C/c2ccc(S(C)(=O)=O)cc2)CC1
activity at 100 µM [4]: 68.7%
